In ChEMBL document CHEMBL3244378, “Antiestrogens and antiestrogen metabolites: preparation of tritium-labeled (+/-)-cis-3-[p-(1,2,3,4-tetrahydro-6-methoxy-2-phenyl-1-naphthyl)phenoxyl]-1,2-propanediol (U-23469) and characterization and synthesis of a biologically important metabolite” (J Med Chem, 1979):

Key:
[1] = target: T1, Estrogen receptor (Rattus norvegicus) (UniProt P06211); assay: Displacement of [3H]-estradiol from estrogen receptor in rat uterine cytosol at 10^-4 to 10^-10 M after 16 hrs relative to estradiol; details: Uterus
T1 sequence (whole entry): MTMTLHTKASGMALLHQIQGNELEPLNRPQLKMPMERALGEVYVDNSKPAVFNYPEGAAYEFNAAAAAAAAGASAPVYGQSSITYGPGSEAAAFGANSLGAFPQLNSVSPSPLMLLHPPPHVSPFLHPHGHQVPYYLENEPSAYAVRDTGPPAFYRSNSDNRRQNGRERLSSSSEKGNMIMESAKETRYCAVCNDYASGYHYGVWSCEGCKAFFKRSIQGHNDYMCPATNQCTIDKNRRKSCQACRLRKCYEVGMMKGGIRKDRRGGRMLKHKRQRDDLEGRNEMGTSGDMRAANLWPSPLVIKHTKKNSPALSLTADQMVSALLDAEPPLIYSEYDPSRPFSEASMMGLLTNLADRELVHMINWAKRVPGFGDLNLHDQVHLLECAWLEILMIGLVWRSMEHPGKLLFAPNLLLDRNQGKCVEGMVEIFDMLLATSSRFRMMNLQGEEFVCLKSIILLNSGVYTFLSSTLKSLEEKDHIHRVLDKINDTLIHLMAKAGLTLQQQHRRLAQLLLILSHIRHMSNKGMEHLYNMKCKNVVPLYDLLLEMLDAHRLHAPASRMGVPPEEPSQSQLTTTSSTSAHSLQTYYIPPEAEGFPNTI

[2] = Drug metabolism in rat uterine nuclear fraction assessed as 1-(p-Hydroxyphenyl)-2-phenyl-6-methoxy-1,2,3,4-tetrahydronaphthalene level at 25 ug, sc after 18 hrs by TLC analysis; format: ADME, organism-based; details: in vivo
[3] = Drug uptake in rat estrogen receptor expressing uterine at 25 ug, sc after 13 hrs by high salt sucrose density gradient analysis in presence of unlabeled estradiol; format: ADME, organism-based, Uterus; details: in vivo
Method in brief: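 Rats pretreated 1 h in vivo with 5 μg unlabeled estradiol or saline vehicle, then given 25 μg tritiated antiestrogen sc. Uteri excised; washed 800g nuclear pellet extracted 1 h at 0 °C with buffer containing 0.4 M KCl. Extract charcoal-dextran treated, ¹⁴C ovalbumin and γ-globulin markers added. High-salt sucrose gradients spun 17 h, 4 °C, 270000g; 5S binding read.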

Serum = assay: Drug metabolism in rat serum assessed as metabolite level at 25 ug, sc after 1 hr by TLC analysis; format: ADME, organism-based; details: in vivo
Method in brief: (§1)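 Immature rats given tritiated antiestrogen, 25 μg sc per rat. At 1 and 13 h, serum was prepared and extracted with ethyl acetate. Uteri were homogenized, the nuclear pellet washed three times, then extracted with ethanol. Extracts were concentrated, run on silica gel TLC in anesthetic ether–ethanol (98:2), and radioactivity counted by liquid scintillation.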

[4] = Drug metabolism in rat uterine nuclear fraction assessed as metabolite level at 25 ug, sc after 1 hr by TLC analysis; format: ADME, organism-based; details: in vivo
Method in brief: as §1

[5] = Drug metabolism in rat uterine nuclear fraction assessed as metabolite level at 25 ug, sc after 13 hrs by TLC analysis; format: ADME, organism-based; details: in vivo
Method in brief: as §1

[6] = Drug metabolism in rat uterine nuclear fraction assessed as 1-[p-(2,3-Dihydroxyphenyl)phenyl]-2-phenyl-6-methoxy-1,2,3,4-tetrahydronaphthalene level at 25 ug, sc after 18 hrs by TLC analysis; format: ADME, organism-based; details: in vivo
[7] = Drug metabolism in rat uterine nuclear fraction assessed as 3-(4-((1R,2S)-6-hydroxy-2-phenyl-1,2,3,4-tetrahydronaphthalen-1-yl)phenoxy)propane-1,2-diol level at 25 ug, sc after 18 hrs by TLC analysis; format: ADME, organism-based; details: in vivo
[8] = Drug metabolism in rat uterine nuclear fraction assessed as (5R,6S)-5-(4-hydroxyphenyl)-6-phenyl-5,6,7,8-tetrahydronaphthalen-2-ol level at 25 ug, sc after 18 hrs by TLC analysis; format: ADME, organism-based; details: in vivo

Compound	RBA [1]	also measured
COc1ccc2c(c1)CC[C@@H]1[C@@H]2CC[C@]2(C)[C@@H](O)CC[C@@H]12	3	–
CC[C@H](c1ccc(O)cc1)[C@@H](CC)c1ccc(OC)cc1 (relative stereo)	19.3	–
CC[C@H](c1ccc(O)cc1)[C@@H](CC)c1ccc(OCC(O)CO)cc1 (relative stereo)	6.9	–
OCC(O)COc1ccc([C@@H]2c3ccc(O)cc3CC[C@@H]2c2ccccc2)cc1 (stereo partly specified)	39.1	–
Oc1ccc([C@@H]2c3ccc(O)cc3CC[C@@H]2c2ccccc2)cc1	29.8	–
COc1ccc2c(c1)CC[C@H](c1ccccc1)[C@@H]2c1ccc(OCC(O)CO)cc1 (mixture of isomers)	0.1	Drug metabolism [2]: metabolite_detected; Drug metabolism [3]: metabolite_detected; Drug metabolism (Serum): metabolite_detected; Drug metabolism [4]: metabolite_detected; Drug metabolism [5]: metabolite_detected; Drug metabolism [6]: metabolite_detected; Drug metabolism [7]: metabolite_detected; Drug metabolism [8]: metabolite_detected
COc1ccc2c(c1)CC[C@H](c1ccccc1)[C@@H]2c1ccc(O)cc1	0.24	–
CC[C@H](c1ccc(O)cc1)[C@@H](CC)c1ccc(O)cc1	300	–
